Format in all cases: functional, Canis lupus familiaris
Assay [1] concerns Canis familiaris. Briefly: Cardiovascular effect upon blood pressure(BP) in anesthetized open-chest dogs at a dose of 10 ug/ kg administered intravenously. In short, it runs like this:
(§1)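 Mongrel dogs anesthetized with pentobarbital sodium 30 mg/kg, open chest. Parameters allowed to stabilize, then drug given as single 10 μg/kg iv dose via femoral vein cannula. FBF and CBF expressed as % change from predose value; BP as change from predose value. Means ± SE, n = 3.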

Assay [2] is filed under the species Canis familiaris. Briefly: Vasodilatory activity (at 100 nmol) relative to nifedipine (at 10 nmol) by coronary artery blood flow (CBF) in isolated blood perfused canine heart preparations. In short, it runs like this:
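The canine heart was isolated after pentobarbital (30 mg/kg iv), heparin (500 U/kg) and exsanguination. A septum–papillary muscle preparation was perfused with donor-dog blood via the anterior septal artery at constant 100 mmHg. It was preloaded to 2 g and paced at 120/min with 5 ms pulses at 1.2× threshold. Septal artery flow was read by electromagnetic flowmeter as CBF, and drugs were given intra-arterially. Ratio = effect of test compound (100 nmol) / effect of nifedipine (10 nmol). Means ± SE, n = 3 or 1.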

Assay [3] has as its system Canis familiaris. The experiment in a line: Cardiovascular effect upon femoral artery blood flow(FBF) in anesthetized open-chest dogs at a dose of 10 ug/ kg administered intravenously. In short, it runs like this:
as §1

The species entered for assay [4] is Canis familiaris. The experiment in a line: Vasodilatory activity (at 10 nmol) relative to nifedipine (at 1 nmol) by femoral artery blood flow (FBF) in autoperfused canine femoral artery preparations. A digest of the protocol: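 Dogs were anesthetized with pentobarbital (30 mg/kg iv, then 4 mg/kg/h infusion) and heparinized (700 U/kg, then 100 U/kg/h). The right femoral artery was autoperfused with carotid blood at 90 mL/min by pump. Flow was read by electromagnetic flowmeter in the circuit, and drugs were given intra-arterially by microsyringe. Ratio = effect of test compound (10 nmol) / effect of nifedipine (1 nmol). Means ± SE, n = 3 or 1.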

The subject of assay [5] is Canis familiaris. Briefly: Cardiovascular effect upon coronary artery blood flow(CBF) in anesthetized open-chest dogs at a dose of 10 ug/ kg administered intravenously. In short, it runs like this:
as §1

SMILES strings stand for the structures.

For the compound `CC(C)c1cc(C(=O)N2CCC(N(C)CCc3ccccc3)CC2)cc2c1NC(=O)CC2.Cl`, the BP in the assay on Canis familiaris [1] is -19 mmHg. Also, the “CBF Ratio” value in the assay listed under Canis familiaris [2] was 0.25. In addition, the FBF % change in the assay on Canis familiaris [3] turned out to be 73. Further, the “FBF Ratio” value in the assay listed under Canis familiaris [4] worked out at 1.13. The CBF % change in the assay on Canis familiaris [5] turned out to be 15.

As for `CN(CCc1ccccc1)C1CCN(C(=O)c2ccc3c(c2)CCC(=O)N3)CC1.Cl`, in the assay with Canis familiaris [1], the BP is given as -9 mmHg. In the assay filed under Canis familiaris [2], the “CBF Ratio” value was determined as 0. Besides, the FBF % change in the assay with Canis familiaris [3] amounted to 38. In the assay listed under Canis familiaris [4], the “FBF Ratio” value is 1.64. Besides, the CBF % change in the assay on Canis familiaris [5] is recorded as 11.

Turning to `Cc1cc2c(cc1C(=O)N1CCC(N(C)CCc3ccccc3)CC1)CCC(=O)N2.O=C(O)C(=O)O`, in the assay with Canis familiaris [1], the BP was -13 mmHg. Moreover, the “CBF Ratio” value in the assay filed under Canis familiaris [2] came out at 0.02. In the assay on Canis familiaris [3], this compound gave an FBF % change of 41. In the assay listed under Canis familiaris [4], the “FBF Ratio” value is on record as 3.01. The CBF % change in the assay with Canis familiaris [5] is recorded as 11.

Take `CCC(=O)Nc1c(C)cc(C(=O)N2CCC(N(C)CCc3ccccc3)CC2)cc1OC.Cl`: the BP in the assay with Canis familiaris [1] was -14 mmHg. Further, the figures for the “CBF Ratio” value in the assay filed under Canis familiaris [2] and with Canis familiaris [5] were 0 and 11, respectively. Besides, the “FBF Ratio” value was found to be 48 in the assay with Canis familiaris [3] and 0.7 in the assay filed under Canis familiaris [4].

Regarding `COc1cc2c(cc1C(=O)N1CCC(N(C)CCc3ccccc3)CC1)CCC(=O)N2.Cl`, in the assay with Canis familiaris [1], the BP is on record as -8 mmHg. Moreover, the “CBF Ratio” value in the assay listed under Canis familiaris [2] is given as 0. The FBF % change in the assay on Canis familiaris [3] is 26. Moreover, in the assay listed under Canis familiaris [4], the “FBF Ratio” value came to 1.98. The CBF % change in the assay on Canis familiaris [5] is 8.

On to `COC(=O)C1=C(C)NC(C)=C(C(=O)OC)C1c1ccccc1[N+](=O)[O-]` [NIFEDIPINE], for which the BP in the assay on Canis familiaris [1] was -37 mmHg. Also, in the assay with Canis familiaris [3], the FBF % change is -28. This compound gave a CBF % change with Canis familiaris [5] of 104.

For `CN(CCc1ccccc1)C1CCN(C(=O)c2cc3c(c([N+](=O)[O-])c2)NC(=O)CC3)CC1`, the “CBF Ratio” value in the assay filed under Canis familiaris [2] turned out to be 0.28. In the assay listed under Canis familiaris [4], the “FBF Ratio” value is 0.68.

Consider `CCC(=O)Nc1ccc(C(=O)N2CCC(N(C)CCc3ccccc3)CC2)cc1Cl.Cl`, for which the “CBF Ratio” value in the assay filed under Canis familiaris [2] turned out to be 0.16. Further, the “FBF Ratio” value in the assay listed under Canis familiaris [4] is 1.71.

`CCc1cc(C(=O)N2CCC(N(C)CCc3ccccc3)CC2)cc2ccc(O)nc12.O=C(O)C(=O)O`: the BP in the assay with Canis familiaris [1] is recorded as -22 mmHg. The “CBF Ratio” value in the assay filed under Canis familiaris [2] turned out to be 0.18. The FBF % change in the assay on Canis familiaris [3] came to 78. In addition, in the assay listed under Canis familiaris [4], the “FBF Ratio” value turned out to be 0.96. Further, the CBF % change in the assay with Canis familiaris [5] is recorded as 26.

Consider `CN(CCc1ccccc1)C1CCN(C(=O)c2cc([N+](=O)[O-])c3nc(O)ccc3c2)CC1.Cl`, for which the BP in the assay with Canis familiaris [1] is on record as -21 mmHg. Besides, the “CBF Ratio” value in the assay filed under Canis familiaris [2] amounted to 1.15. This compound also yielded an FBF % change with Canis familiaris [3] of 32. The “FBF Ratio” value in the assay filed under Canis familiaris [4] is given as 1.6. The CBF % change in the assay with Canis familiaris [5] is 9.

`CN(CCc1ccccc1)C1CCN(C(=O)c2cccc3c2NC(=O)CC3)CC1.Cl`: in the assay filed under Canis familiaris [2], the “CBF Ratio” value was found to be 0.09. The “FBF Ratio” value in the assay filed under Canis familiaris [4] is listed as 0.62.

Take `CCC(=O)Nc1ccc(C(=O)N2CCC(N(C)CCc3ccccc3)CC2)cc1`: the BP in the assay with Canis familiaris [1] is listed as -7 mmHg. Further, in the assay filed under Canis familiaris [2], the “CBF Ratio” value was determined as 0.02. Besides, the FBF % change in the assay with Canis familiaris [3] came out at 38. The “FBF Ratio” value in the assay filed under Canis familiaris [4] was 1.23. For the same compound, in the assay on Canis familiaris [5], the CBF % change is 5.

`CCCc1cc(C(=O)N2CCC(N(C)CCc3ccccc3)CC2)cc2ccc(O)nc12.Cl`: in the assay with Canis familiaris [1], the BP is given as -22 mmHg. Moreover, in the assay listed under Canis familiaris [2], the “CBF Ratio” value is 0.35. In the assay on Canis familiaris [3], this compound registered an FBF % change of 67. Also, the “FBF Ratio” value in the assay filed under Canis familiaris [4] came to 1.61. Also, the CBF % change in the assay with Canis familiaris [5] was 8.

As for `COc1cc(C(=O)N2CCC(N(C)CCc3ccccc3)CC2)cc2ccc(O)nc12.Cl`, the BP in the assay on Canis familiaris [1] was -10 mmHg. For the same compound, in the assay listed under Canis familiaris [2], the “CBF Ratio” value stood at 0.04. In addition, the FBF % change with Canis familiaris [3] is listed as 55. Also, the “FBF Ratio” value in the assay listed under Canis familiaris [4] was determined as 1.36. In the assay with Canis familiaris [5], this compound had a CBF % change of 10.

With `Cc1cc(C(=O)N2CCC(N(C)CCc3ccccc3)CC2)cc2c1NC(=O)CC2.Cl`, the BP in the assay with Canis familiaris [1] was -26 mmHg. The “CBF Ratio” value in the assay filed under Canis familiaris [2] turned out to be 0.14. Further, the FBF % change in the assay on Canis familiaris [3] was determined as 32. For the same compound, the “FBF Ratio” value in the assay listed under Canis familiaris [4] is reported as 0.67. Also, in the assay on Canis familiaris [5], the CBF % change is reported as 13.

On to `CCC(=O)Nc1c(C)cc(C(=O)N2CCC(N(C)CCc3ccccc3)CC2)cc1Cl.Cl`, for which the “CBF Ratio” value in the assay filed under Canis familiaris [2] is reported as 0.08. Besides, the “FBF Ratio” value in the assay listed under Canis familiaris [4] came to 0.1.

Consider `CCC(=O)Nc1c(C)cc(C(=O)N2CCC(N(C)CCc3ccccc3)CC2)cc1[N+](=O)[O-]`, for which, in the assay filed under Canis familiaris [2], the “CBF Ratio” value was 0.09. For the same compound, the “FBF Ratio” value in the assay filed under Canis familiaris [4] came out at 0.24.

With `CCC(=O)Nc1ccc(C(=O)N2CCC(N(C)CCc3ccccc3)CC2)cc1[N+](=O)[O-].Cl`, the “CBF Ratio” value in the assay filed under Canis familiaris [2] is given as 0.26. Further, in the assay filed under Canis familiaris [4], the “FBF Ratio” value is on record as 0.29.

In the case of `CCC(=O)Nc1ccc(C(=O)N2CCC(N(C)CCc3ccccc3)CC2)c(C)c1C.Cl`, the “CBF Ratio” value in the assay filed under Canis familiaris [2] stood at 0. In addition, the “FBF Ratio” value in the assay listed under Canis familiaris [4] was found to be 0.43.

As to `CCC(=O)Nc1cc(C)c(C(=O)N2CCC(N(C)CCc3ccccc3)CC2)cc1C.Cl`, in the assay filed under Canis familiaris [2], the “CBF Ratio” value was determined as 0. The “FBF Ratio” value in the assay listed under Canis familiaris [4] turned out to be 0.49.

On to `CN(CCc1ccccc1)C1CCN(C(=O)C2CC(=O)Nc3ccccc32)CC1.Cl` (stereo not drawn), for which the BP with Canis familiaris [1] was -15 mmHg. Also, in the assay listed under Canis familiaris [2], the “CBF Ratio” value is 0.01. The same compound showed an FBF % change in the assay with Canis familiaris [3] of 101. Further, the “FBF Ratio” value in the assay filed under Canis familiaris [4] was found to be 0.85. Also, the CBF % change in the assay on Canis familiaris [5] worked out at 13.

Regarding `CCc1cc(C(=O)N2CCC(N(C)CCc3ccccc3)CC2)cc2c1NC(=O)CC2.O=C(O)C(=O)O`, in the assay with Canis familiaris [1], the BP is given as -26 mmHg. Besides, in the assay listed under Canis familiaris [2], the “CBF Ratio” value was 0.18. In the assay on Canis familiaris [3], the FBF % change is 54. Further, the “FBF Ratio” value in the assay listed under Canis familiaris [4] worked out at 1.07. In the assay with Canis familiaris [5], this compound yielded a CBF % change of 15.

Regarding `CN(CCc1ccccc1)C1CCN(C(=O)c2ccc3c(c2)NC(=O)CC3)CC1`, the “CBF Ratio” value in the assay filed under Canis familiaris [2] amounted to 0.07. Besides, the “FBF Ratio” value in the assay listed under Canis familiaris [4] was determined as 0.19.

With `CN(CCc1ccccc1)C1CCN(C(=O)c2cccc3nc(O)ccc23)CC1.Cl`, the “CBF Ratio” value in the assay listed under Canis familiaris [2] is listed as 0.01. Further, in the assay filed under Canis familiaris [4], the “FBF Ratio” value is 0.32.

As for `COc1cc2nc(O)ccc2cc1C(=O)N1CCC(N(C)CCc2ccccc2)CC1`, the BP with Canis familiaris [1] is reported as -9 mmHg. Further, in the assay filed under Canis familiaris [2], the CBF Ratio came to 0.04. In the assay with Canis familiaris [3], this compound returned an FBF % change of 26. Besides, in the assay listed under Canis familiaris [4], the “FBF Ratio” value is 1.07. The CBF % change with Canis familiaris [5] is 7.

For the origin of these results see ChEMBL document CHEMBL1145834, “Novel selective hindlimb vasodilators: synthesis and biological activity of 1-acyl-4-aminopiperidine derivatives” (2003).
